Screens deposited in PubChem BioAssay by The Scripps Research Institute Molecular Screening Center.
Only some compounds are listed: those with a hit (about 3.3% of all), similar ones and a draw of the others.
MBD2 inh – blocks human MBD2 binding to methylated DNA; Q9UBB5; TR-FRET, MBD2 binding to methylated oligonucleotide; inhibition, % at 4.4 µM; 0.31% of 370,000 active; AID 686964; in the data active means inhibition above about 13%
Target sequence (Q9UBB5 whole entry, looked up): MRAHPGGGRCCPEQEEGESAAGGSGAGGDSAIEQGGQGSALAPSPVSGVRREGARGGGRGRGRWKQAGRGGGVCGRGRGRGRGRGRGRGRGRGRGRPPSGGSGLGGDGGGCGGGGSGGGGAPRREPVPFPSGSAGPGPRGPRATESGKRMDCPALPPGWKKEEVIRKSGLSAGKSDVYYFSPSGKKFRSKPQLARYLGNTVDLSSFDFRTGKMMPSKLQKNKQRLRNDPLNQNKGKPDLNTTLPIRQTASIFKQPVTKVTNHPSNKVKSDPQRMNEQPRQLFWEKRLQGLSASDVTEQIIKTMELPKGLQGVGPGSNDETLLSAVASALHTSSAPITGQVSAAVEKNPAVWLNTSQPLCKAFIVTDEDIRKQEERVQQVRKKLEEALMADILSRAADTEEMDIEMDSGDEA
TDP2 absorb – TDP2 (human) inhibition, absorbance primary screen; recombinant TDP2, T5PNP hydrolysis, p-nitrophenol absorbance 415 nm; inhibition, % at 12.8 µM; O95551; 0.34% of 370,000 active;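 active means inhibition above the mean of all tested compounds plus 3 SD, set per campaign, cut at about 25% in these data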;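 further: 0% = DMSO with enzyme and 100% = buffer with substrate but no TDP2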
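Material: recombinant human TDP2; quantity: TDP2 enzyme at 120 nM final; medium: Tris-HCl pH 7.5 with MgCl2; compound: single concentration, 12.8 µM nominal, with 1% DMSO; incubation: 2 h enzyme incubation at 37 °C; signal: epi absorbance; measure: percent inhibition; benchmarks: high control without enzyme, low control DMSO plus TDP2; repeats: singlicate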
UHRF1 MBD2 ctr – blocks human UHRF1 binding to methylated DNA | Q96T88 | UHRF1 binding to methylated oligo, TR-FRET | inhibition, % at 4.4 µM | 0.75% of 370,000 active; in the data active means inhibition above about 21%;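 further: UHRF1 SRA domain binding a hemimethylated CpG hairpin DNA probe; 0% = median of test compound wells and 100% = reference inhibitor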
PRMT1 inh – PRMT1 (human) inhibition, primary screen | Q99873 | recombinant PRMT1, activity-based probe fluorescence polarization | inhibition, % at 2.79 µM | 1.3% of 370,000 active | AID 652257;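 active means inhibition above about 21% made by adding two undisclosed values, limit read from the data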
SIAE inh – blocks human sialic acid acetylesterase | Q9HAT2 | SIAE FP-Rh probe binding, fluorescence polarization | inhibition, % at 9.66 µM | 0.69% of 370,000 active | AID 1053197;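 active means inhibition above a cutoff: mean of compounds within the control limits plus 3 SD of those, cut at about 17% in these data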;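 further: 0% = plate median of compound wells and 100% = probe without SIAE protein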
LEDGF integ inh – blocks HIV-1 LEDGF/p75-dependent DNA integration; AID 743269; 0.64% of 370,000 active; TR-FRET IN-LEDGF/p75 DNA integration, Eu/Cy5; inhibition, % at 3.7 µM;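 active means inhibition above the screen-wide mean plus 3 SD, cut at about 13% in these data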;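 further: signal is the Cy5 over europium emission ratio at 671 and 618 nm; 0% = plate median of compound wells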
PRMT1 inh conf – confirmation of human PRMT1 inhibitors; shares compounds with PRMT1 inh; recombinant His-PRMT1, activity-based probe fluorescence polarization; inhibition, % at 2.79 µM; 42% of 3,300 active; AID 687036;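 active means mean inhibition across replicates above the hit cutoff derived for the earlier primary screen, cut at about 22% in these data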
An asterisk follows results filed as active; / = no result given.

SMILES	MBD2 inh	TDP2 absorb	UHRF1 MBD2 ctr	PRMT1 inh	SIAE inh	LEDGF integ inh	PRMT1 inh conf
CSc1nc(SCC(=O)NCc2ccco2)c2c3c(sc2n1)COC(C)(C)C3	-1.6	-6.6	5.3	37.8*	-6.0	7.6	7.1
COc1cc(OC)c(C2CC(=O)N3CN(C)CSC3=C2C#N)cc1OC (stereo not given)	0.8	1.1	-2.2	42.4*	4.7	2.1	77.5*
CN(C)S(=O)(=O)c1cccc(C(=O)NCC2(N3CCOCC3)CCCCC2)c1	-1.5	-0.3	0.4	2.5	-4.6	1.6	/
COc1ccc(CCN2C(=O)CC(NC34CC5CC(CC(C5)C3)C4)C2=O)cc1OC (stereo not given)	2.8	1.8	2.6	66.6*	-5.4	-6.2	1.7
C=CCN1C(C(=O)OC)CN(Cc2cn(Cc3ccc(OC)cc3)nn2)CCS1(=O)=O (stereo not given)	4.3	2.8	13.7	1.0	1.8	-3.5	/
C[C@H]1[C@@H](OC(=O)Nc2ccc(Cl)cc2)CC[C@@]23CCCN2C(=O)CCC[C@@H]13	1.4	-9.5	-0.3	-1.5	4.0	-1.6	/
COc1cc(NC(=O)CCCn2c(=O)oc3ccccc32)cc(OC)c1	-9.5	-6.4	-2.0	-0.8	4.8	0.2	/
Cc1cc(NS(=O)(=O)c2ccc(NC(=O)/C=C/c3ccc(C)o3)cc2)nc(C)n1	1.4	5.6	3.9	55.1*	-3.5	1.8	54.2*
CC(=O)N1CCN(c2nc(N)c(C#N)c(CC#N)c2C#N)CC1	-0.6	3.3	0.3	28.7*	0.4	2.8	-7.0
O=C(O)CNc1nc(-c2ccccc2)c2cc([N+](=O)[O-])ccc2n1	-6.8	-7.4	-5.0	26.1*	3.1	-0.3	30.1*
CC(C)C(=O)N(c1ccc2oc(=O)sc2c1)S(=O)(=O)c1cccs1	1.9	-3.7	-1.7	52.8*	-10.1	-4.7	7.6
Cc1cc(/C=C(/C#N)c2nc3ccccc3[nH]2)c(C)n1-c1cccc([N+](=O)[O-])c1	1.3	-9.7	-0.7	-2.5	-10.3	-1.6	/
C=CCN1C(=O)[C@@H](CC(=O)NCCCC)[C@]2(C(=O)OC)CCCCC=C12	-1.8	-1.2	1.2	-0.2	3.0	4.5	/
O=C(Nc1ccncc1)c1ccc(Cl)c(Cl)c1	3.8	2.1	-1.9	27.6*	1.6	2.8	-4.8
O=C(O)c1ccc(N/N=C/c2cccc(C(F)(F)F)c2)cc1	-5.6	3.8	-2.5	6.7	5.0	-0.1	/
CC(C)c1ccc(N2C(=O)/C(=C/N(C)C)SC2=S)cc1	3.4	0.6	0.1	25.9*	-87.7	0.6	19.8
CC(=O)N1CCc2c1cccc2S(=O)(=O)NC(CC(C)C)C(=O)Nc1ccc(F)cc1Cl (stereo not given)	3.9	6.0	-1.7	-1.9	-1.7	1.5	/
COc1ccc(CCN2C(=O)CC(Cc3ccc(C)cc3)C2=O)cc1OC (stereo not given)	0.5	-3.3	2.2	2.9	-5.9	-3.6	/
N#CC1=C(N)NC(=S)C(C(N)=O)C1c1ccc(Cl)cc1Cl (stereo not given)	-6.0	-9.4	0.0	72.5*	5.6	0.6	34.3*
N#Cc1c(SCC(=O)Nc2nc3ccc(Br)cc3s2)sc2c(O)cc(=O)[nH]c12	-0.1	16.2	9.6	18.8	-49.0	8.8	/
Cc1[nH][nH]c(=O)c1C(c1ccc(O)c([N+](=O)[O-])c1)c1c(C)[nH][nH]c1=O	-11.5	13.4	-18.1	-0.1	4.5	5.1	/
CCNC(=O)NC(=O)C(C)Sc1ccc2c(c1)OCCO2 (stereo not given)	6.0	-11.3	1.9	17.8	-7.1	-1.5	/
Cc1[nH]c(=S)c(C#N)c2c1CCCC2	-4.7	0.0	-1.9	39.8*	5.5	1.3	18.7
N#Cc1c(-c2ccco2)c2c([nH]c1=S)CCCC2	3.7	-3.0	5.0	59.2*	-2.2	8.3	24.8*
COc1cc(C(NC(=O)C(F)(F)F)C2CCCC=C2c2ccccc2)cc(OC)c1OC (stereo not given)	6.2	5.2	1.6	2.0	-5.2	1.0	/
SMILES	MBD2 inh	TDP2 absorb	UHRF1 MBD2 ctr	PRMT1 inh	SIAE inh	LEDGF integ inh	PRMT1 inh conf
CCOc1cc(CNn2cn[nH]c2=S)cc(Cl)c1OCc1ccccc1F	2.2	-14.4	0.8	31.7*	3.8	-0.3	5.0
O=C(O)c1cc(=S)nc[nH]1	6.0	0.8	0.7	38.7*	1.9	-1.4	60.0*
COC(=O)c1ccccc1NC(=S)NC(=O)COc1ccccc1	-2.8	1.5	-0.3	1.0	-1.3	2.6	/
CCCN(Cc1cc2cc(OC)ccc2[nH]c1=O)C(=O)c1ccco1	1.0	0.6	-2.2	2.4	1.2	-2.7	/
Cc1ccc(CNC(=O)CC(C)S(=O)(=O)c2ccc3c(c2)NC(=O)CS3)o1 (stereo not given)	-3.6	1.1	-0.1	44.3*	-8.4	3.4	15.1
CCOc1ccc2nc(SCC(=O)NCc3ccc(OC)cc3)[nH]c2c1	-1.8	1.7	-3.3	1.0	1.1	-4.8	/
N#Cc1c(SCC(=O)Nc2ccccc2C(F)(F)F)sc2c(O)cc(=O)[nH]c12	12.9	-5.7	31.2*	31.2*	-7.1	9.3	5.1
O=S(=O)(CC1NCc2cc(F)ccc21)NC1CCCC1 (stereo not given)	1.5	-12.3	-3.6	11.1	2.6	0.8	/
O=C1CC(NCCc2ccccc2)C(=O)N1CCc1ccccc1 (stereo not given)	1.3	3.9	2.7	37.7*	0.8	-4.5	-0.3
N=c1c(C(=O)NCc2ccccc2)cc2c(=O)n3ccccc3nc2n1Cc1ccco1	-6.8	-1.8	-9.4	0.2	0.4	2.9	/
O=C1C2C3C=CC(O3)C2C(=O)N1Cc1ccncc1 (stereo not given)	4.0	1.1	0.8	42.8*	-0.2	-1.4	-0.1
COC(=O)c1nc(NNC(=O)c2ccccc2)sc1-c1ccccc1	0.6	-23.3	0.6	42.9*	3.6	0.0	5.3
CCCCCCCCN1C(=O)[C@@H](CC(=O)NCCCCc2ccccc2)C[C@@]2(C(=O)OC)C1=C[C@H](COCc1ccccc1)O[C@@H]2C	0.2	-4.6	2.7	-2.0	-2.4	0.9	/
CCOC(=O)[C@@]12CCCC=C1N(CCc1ccc(Cl)cc1)C(=O)[C@H]2CC(=O)NCc1ccc(OC)c(OC)c1	3.8	1.3	-0.5	4.3	3.6	-2.4	/
